From ChEMBL document CHEMBL1146596, “New lupane derived compounds with pro-apoptotic activity in cancer cells: synthesis and structure-activity relationships” (2003)

System: CCRF-CEM
Assay: Cytotoxicity against chemosensitive CEM-T lymphoblastc leukemia cell line.
Assay type: functional, Homo sapiens
Procedure, shortened: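 Cells were kept in DMEM/RPMI 1640 with 10% fetal calf serum, 2 mM glutamine and antibiotics. They were seeded at 2500–30 000 cells/well according to growth characteristics and preincubated 24 h at 37 °C, 5% CO2. Four-fold compound dilutions were tested in duplicate for 72 h. MTT was then added for 1–4 h, the formazan was dissolved in 10% SDS (pH 5.5) overnight, and OD was read at 540 nm. Survival was taken relative to mean control, and TCS50 was derived from dose–response curves.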

Structure (SMILES) | TCS50 [µM]
COC(=O)[C@@]1(CC(=O)O)CC[C@]2(C)[C@H](CC[C@@H]3[C@@]4(C)CC[C@H](OC(C)=O)C(C)(C)[C@@H]4CC[C@]32C)C1=O | 110
CC(=O)OC[C@@]1(C(=O)C(=O)C(=O)C(C)C)CC[C@]2(C)[C@H](CC[C@@H]3[C@@]4(C)CC[C@H](OC(C)=O)C(C)(C)[C@@H]4CC[C@]32C)C1=O | 71
CC(=O)O[C@H]1CC[C@]2(C)[C@H]3CC[C@@H]4C(=O)[C@@](CC(=O)C(=O)C(C)C)(C(=O)OCOC(=O)C(C)(C)C)CC[C@@]4(C)[C@]3(C)CC[C@H]2C1(C)C | >250
CC(=O)OC[C@@]12CC[C@]3(C)[C@H](CC[C@@H]4[C@@]5(C)CC[C@H](OC(C)=O)C(C)(C)[C@@H]5CC[C@]43C)C1=C(C(C)C)C(=O)OC2=O | >250
COC(=O)[C@]1(COC(C)=O)CC[C@]2(C)[C@H](CC[C@@H]3[C@@]4(C)CC[C@H](OC(C)=O)C(C)(C)[C@@H]4CC[C@]32C)C1=O | 120
CC(=O)O[C@H]1CC[C@]2(C)[C@H]3CC[C@@H]4C5=C(C(C)C)C(=O)C[C@]5(C(=O)OCOC(=O)C(C)(C)C)CC[C@@]4(C)[C@]3(C)CC[C@H]2C1(C)C | 62.7
CC(=O)O[C@H]1CC[C@]2(C)[C@H]3CC[C@@H]4C(=O)[C@]5(CC[C@@]4(C)[C@]3(C)CC[C@H]2C1(C)C)COC(=O)C5 | >250
COC(=O)[C@@]12CC[C@]3(C)[C@H](CC[C@@H]4[C@@]5(C)CC[C@H](OC(C)=O)C(C)(C)[C@@H]5CC[C@]43C)C1=C(C(C)C)C(=O)OC2=O | 127
CC(=O)OCOC(=O)[C@]1(COC(C)=O)CC[C@]2(C)[C@H](CC[C@@H]3[C@@]4(C)CC[C@H](OC(C)=O)C(C)(C)[C@@H]4CC[C@]32C)C1=O | 86
COC(=O)[C@@]1(CC(=O)C(=O)C(C)C)CC[C@]2(C)[C@H](CC[C@@H]3[C@@]4(C)CC[C@H](OC(C)=O)C(C)(C)[C@@H]4CC[C@]32C)C1=O | 107
CC(=O)O[C@H]1CC[C@]2(C)[C@H]3CC[C@@H]4C(=O)CCC[C@@]4(C)[C@]3(C)CC[C@H]2C1(C)C | >250
CCOC[C@@H]1CC[C@]2(C)[C@H](CC[C@@H]3[C@@]4(C)CC[C@H](OC(C)=O)C(C)(C)[C@@H]4CC[C@]32C)C1=O | 50
CC(=O)OC[C@@]1(CC(=O)O)CC[C@]2(C)[C@H](CC[C@@H]3[C@@]4(C)CC[C@H](OC(C)=O)C(C)(C)[C@@H]4CC[C@]32C)C1=O | 5
CC(=O)OCOC(=O)[C@@]12CC[C@]3(C)[C@H](CC[C@@H]4[C@@]5(C)CC[C@H](OC(C)=O)C(C)(C)[C@@H]5CC[C@]43C)C1=C(C(C)C)C(=O)C2 | >250
COC(=O)C[C@]1(COC(C)=O)CC[C@]2(C)[C@H](CC[C@@H]3[C@@]4(C)CC[C@H](OC(C)=O)C(C)(C)[C@@H]4CC[C@]32C)C1=O | >250
COC(=O)C[C@]1(C(=O)OCOC(C)=O)CC[C@]2(C)[C@H](CC[C@@H]3[C@@]4(C)CC[C@H](OC(C)=O)C(C)(C)[C@@H]4CC[C@]32C)C1=O | 94
C=C1CC[C@]2(C)[C@H](CC[C@@H]3[C@@]4(C)CC[C@H](OC(C)=O)C(C)(C)[C@@H]4CC[C@]32C)C1=O | >250

Structure (SMILES) | TCS50 [µM]
COC(=O)C[C@]1(C(=O)OCOC(=O)C(C)(C)C)CC[C@]2(C)[C@H](CC[C@@H]3[C@@]4(C)CC[C@H](OC(C)=O)C(C)(C)[C@@H]4CC[C@]32C)C1=O | 99
COC(=O)C[C@]1(C(=O)OC)CC[C@]2(C)[C@H](CC[C@@H]3[C@@]4(C)CC[C@H](OC(C)=O)C(C)(C)[C@@H]4CC[C@]32C)C1=O | >250
COC(=O)C[C@@H]1CC[C@]2(C)[C@H](CC[C@@H]3[C@@]4(C)CC[C@H](OC(C)=O)C(C)(C)[C@@H]4CC[C@]32C)C1=O | 106
CC(=O)O[C@H]1CC[C@]2(C)[C@H]3CC[C@H](C(=O)OCOC(=O)C(C)(C)C)[C@@](C)(CCC(=O)OCOC(=O)C(C)(C)C)[C@]3(C)CC[C@H]2C1(C)C | >250
CC(=O)OC[C@@]12CC[C@]3(C)[C@H](CC[C@@H]4[C@@]5(C)CC[C@H](OC(C)=O)C(C)(C)[C@@H]5CC[C@]43C)C1=C(C(C)C)C(=O)C2 | 14
CC(=O)O[C@H]1CC[C@]2(C)[C@H]3CC[C@@H]4C5=C(C(C)C)C(=O)C[C@]5(C(=O)O)CC[C@@]4(C)[C@]3(C)CC[C@H]2C1(C)C | >250
COC(=O)[C@@]12CC[C@]3(C)[C@H](CC[C@@H]4[C@@]5(C)CC[C@H](OC(C)=O)C(C)(C)[C@@H]5CC[C@]43C)C1=C(C(C)C)C(=O)C2 | 20.4
COC(=O)CC[C@]1(C)[C@@H](C(=O)OC)CC[C@@H]2[C@@]3(C)CC[C@H](OC(C)=O)C(C)(C)[C@@H]3CC[C@]21C | >250
CC(=O)O[C@H]1CC[C@]2(C)[C@H]3CC[C@H](C(=O)O)[C@@](C)(CCC(=O)O)[C@]3(C)CC[C@H]2C1(C)C | >250
CC(=O)OCOC(=O)[C@@]1(CC(=O)C(=O)C(C)C)CC[C@]2(C)[C@H](CC[C@@H]3[C@@]4(C)CC[C@H](OC(C)=O)C(C)(C)[C@@H]4CC[C@]32C)C1=O | 18
CC(=O)O[C@H]1CC[C@]2(C)[C@H]3CC[C@@H]4C5=C(C(C)C)C(=O)C[C@]5(CO)CC[C@@]4(C)[C@]3(C)CC[C@H]2C1(C)C | 232
CC(=O)O[C@H]1CC[C@]2(C)[C@H]3CC[C@@H]4C5=C(C(C)C)C(=O)C(=O)[C@]5(C(=O)OCOC(=O)C(C)(C)C)CC[C@@]4(C)[C@]3(C)CC[C@H]2C1(C)C | 105.4
CC(=O)OCOC(=O)[C@@]12CC[C@]3(C)[C@H](CC[C@@H]4[C@@]5(C)CC[C@H](OC(C)=O)C(C)(C)[C@@H]5CC[C@]43C)C1=C(C(C)C)C(=O)C2=O | 3
CC(=O)OC[C@@]1(CC(=O)C(=O)C(C)C)CC[C@]2(C)[C@H](CC[C@@H]3[C@@]4(C)CC[C@H](OC(C)=O)C(C)(C)[C@@H]4CC[C@]32C)C1=O | >250
CC(=O)OC[C@]12C=CC(C(C)C)=C1[C@H]1CC[C@@H]3[C@@]4(C)CC[C@H](OC(C)=O)C(C)(C)[C@@H]4CC[C@@]3(C)[C@]1(C)CC2 | >250
CC(=O)OC[C@@]12CC[C@]3(C)[C@H](CC[C@@H]4[C@@]5(C)CC[C@H](OC(C)=O)C(C)(C)[C@@H]5CC[C@]43C)C1=C(C(C)C)C(=O)C2=O | 66
